MrgX1 agonist: agonists of human MrgX1 receptor; Q96LB2; MrgX1-HEK293 cells, Fluo-4 calcium fluorescence, agonist mode; hits give high values; B-score at 10 µM; 310,000 compounds, 0.44% hits; AID 588627;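 active = calcium response B-score plate-corrected fluorescence ratio at least 3 library SD, with starting fluorescence B-score inside 5 SD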
Target sequence (Q96LB2 whole entry, looked up): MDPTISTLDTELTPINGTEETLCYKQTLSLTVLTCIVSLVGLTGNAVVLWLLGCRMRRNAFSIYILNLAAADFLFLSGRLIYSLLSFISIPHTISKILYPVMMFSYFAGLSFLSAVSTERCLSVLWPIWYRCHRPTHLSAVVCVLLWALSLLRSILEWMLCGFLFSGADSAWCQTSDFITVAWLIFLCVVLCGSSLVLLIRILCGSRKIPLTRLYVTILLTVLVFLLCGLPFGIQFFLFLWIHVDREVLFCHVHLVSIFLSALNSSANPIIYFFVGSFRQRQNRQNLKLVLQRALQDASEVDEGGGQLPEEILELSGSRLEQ
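Material: MrgX1-expressing HEK293 cells / Dosing: compound as first of three additions / Incubation: overnight seeding, then 1 h dark dye loading / Signal: Fluo-4 NW calcium fluorescence / Evaluation: B-scored fluorescence response ratio / Benchmarks: positive and negative control wells on each plate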
MrgX1 PAM: allosterically activates human MrgX1 receptor signaling. Q96LB2. MrgX1-HEK293, Fluo-4 calcium flux, FDSS; hits give high values. B-score at 10 µM. 310,000 compounds, 0.63% hits;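 active = plate-corrected calcium response at least 3 library SD above typical, normal starting fluorescence, not activating the receptor alone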;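 also: compound read alongside a low EC10 to EC30 dose of BAM8-22 agonist; peak minus trough fluorescence over baseline measured at the second addition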
MrgX1 antag: blocks BAM8-22 activation of human MrgX1 receptor. Q96LB2. MRGX1-HEK293 calcium flux, Fluo-4, BAM8-22 antagonism; hits give low values. B-score at 10 µM. 310,000 compounds, 1.3% hits. AID 588676;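 active = calcium-response B-score plate-corrected more than 3 library SD below zero, starting fluorescence within 5 deviations, no agonist response on first addition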;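 also: peak minus trough fluorescence over baseline after final BAM8-22 challenge near maximal dose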
RGS4 block: human RGS4 inhibition; HEK293 M3R/RGS4 inducible, Fluo-4 calcium flux; hits give high values; triggered by carbachol at its EC20; B-score at 10 µM; 310,000 compounds, 0.45% hits; AID 463165;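 active = B-score, a plate-corrected calcium signal, over three deviations above library mean, with baseline fluorescence within five deviations of library mean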;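 also: RGS4 expression induced by doxycycline in cells with stable M3 receptor; B-score is computed from the integrated fluorescence ratio over baseline after carbachol; higher B-score means a larger calcium signal and so more RGS4 inhibition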
RGS4 pot: potentiators or activators of RGS4 | 310,000 compounds, 0.92% hits | AID 463111 | HEK293 M3R/inducible RGS4, carbachol calcium flux Fluo4; hits give low values | B-score at 10 µM;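 active = B-score of the integrated calcium signal more than 4 SD below the library mean, with starting fluorescence not abnormally high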;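 also: negative B-score means reduced calcium response which marks RGS4 activation or potentiation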
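Reagent: ECmax carbachol challenge; Test system: M3R-expressing HEK293 line, RGS4 induced by doxycycline; Schedule: overnight RGS4 induction, 30 min dye load 37 °C, 20 min compound RT; Detection: calcium dye Fluo4 fluorescence; Read-out: Agonist-evoked peak-minus-minimum fluorescence over baseline, integrated ratio, B score.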
* = called active by the depositor. A selection: hits, their analogues and other compounds. The true share with any hit is near 3.5%.

Screening CCOP(=O)(c1ccc(N(C)C)cc1)C(O)c1cc(OC)c(OC)c(OC)c1 (configuration not stated) returned MrgX1 agonist inactive, MrgX1 PAM inactive, MrgX1 antag -4.83*, RGS4 block inactive and RGS4 pot inactive.
CC(=O)Nc1ccc(S(=O)(=O)NNC(=O)NC23CC4CC(CC(C4)C2)C3)cc1 was read as MrgX1 agonist inactive, MrgX1 PAM inactive, MrgX1 antag inactive, RGS4 block inactive and RGS4 pot inactive.
C[C@H](NC(CCc1ccccc1)C(=O)O)C(=O)N1CCC[C@H]1C(=O)O (some centres not stated) was read as MrgX1 agonist inactive, MrgX1 PAM inactive, MrgX1 antag inactive, RGS4 block inactive and RGS4 pot inactive.
For COCCn1c(-c2ccc(-c3ccc([N+](=O)[O-])cc3Br)o2)nc2c1c(=O)[nH]c(=O)n2CC(C)C the results were MrgX1 agonist inactive, MrgX1 PAM inactive, MrgX1 antag -6.22*, RGS4 block inactive and RGS4 pot inactive.
For O=C(Nc1cccc(-c2csc(-c3ccccc3)n2)c1)c1cccs1 the results were MrgX1 agonist inactive, MrgX1 PAM inactive, MrgX1 antag inactive, RGS4 block inactive and RGS4 pot -7.09*.
Cc1nn(-c2ccccc2)c(C)c1/C=N/NC(=O)c1ccccc1O was read as MrgX1 agonist inactive, MrgX1 PAM inactive, MrgX1 antag inactive, RGS4 block inactive and RGS4 pot inactive.
For CC1CCc2c(C(=O)NCc3ccccn3)csc2C1 (configuration not stated) the results were MrgX1 agonist inactive, MrgX1 PAM inactive, MrgX1 antag inactive, RGS4 block inactive and RGS4 pot inactive.
Screening COc1ccc(-c2csc(NC(=S)NC(=O)c3cccs3)n2)cc1OC returned RGS4 block inactive and RGS4 pot -7.27*.
Screening O=S(=O)(NCC1CCN(Cc2ccccc2)CC1)c1ccccc1C(F)(F)F returned MrgX1 agonist inactive, MrgX1 PAM inactive, MrgX1 antag inactive, RGS4 block inactive and RGS4 pot inactive.
For CC1CC1C(=O)N(C)CC(=O)Nc1cccc(F)c1 (configuration not stated) the results were MrgX1 agonist inactive, MrgX1 PAM inactive, MrgX1 antag inactive, RGS4 block inactive and RGS4 pot inactive.
Cc1cccc(N(C(=O)c2snc(C(N)=O)c2N)C(C(=O)NCC2CCCO2)c2cccs2)c1 (configuration not stated) was read as MrgX1 agonist inactive, MrgX1 PAM inactive, MrgX1 antag -4.73*, RGS4 block inactive and RGS4 pot inactive.
`O=C(COC(=O)Cc1c(Cl)cccc1Cl)NCCC1=CCCCC1` gave MrgX1 agonist inactive, MrgX1 PAM inactive, MrgX1 antag inactive, RGS4 block inactive and RGS4 pot inactive.
For Cc1cc(C(C2C(=O)CC(C)(C)CC2=O)C2C(=O)CC(C)(C)CC2=O)cc(C)c1OC(F)F the results were MrgX1 agonist 62.9*, MrgX1 PAM inactive, MrgX1 antag inactive, RGS4 block inactive and RGS4 pot inactive.
For Cc1ccc(-n2cc(CN3CCCN(C=O)CC3)c(-c3ccc(F)cc3)n2)cc1 the results were MrgX1 agonist inactive, MrgX1 PAM 10.6*, MrgX1 antag inactive, RGS4 block inactive and RGS4 pot inactive.
For O=C(c1ccc(OC2CCN(CCCc3ccccc3)CC2)cc1)N1CCCC1 the results were MrgX1 agonist inactive, MrgX1 PAM inactive, MrgX1 antag inactive, RGS4 block inactive and RGS4 pot -7.39*.
O=C1CCCC/C1=C\Nc1ccc(S(=O)(=O)Nc2cnc3ccccc3n2)cc1 was read as MrgX1 agonist inactive, MrgX1 PAM inactive, MrgX1 antag inactive, RGS4 block inactive and RGS4 pot inactive.
CCCN(CCC)C(=O)Cn1c(=O)c2ccccc2n2c(=S)sc(-c3ccccc3C)c12 was read as MrgX1 agonist inactive, MrgX1 PAM inactive, MrgX1 antag -4.57*, RGS4 block inactive and RGS4 pot inactive.
CC(C)c1ccc(/C=C/C(=O)NC(=S)Nc2ccc(CN3CCOCC3)cc2)cc1 was read as MrgX1 agonist inactive, MrgX1 PAM inactive, MrgX1 antag inactive, RGS4 block inactive and RGS4 pot -8.79*.
Screening CCN(CC)c1ccc(C=C2C(=O)OC3(CCCCC3)OC2=O)cc1 returned MrgX1 agonist 33.1*, MrgX1 PAM inactive, MrgX1 antag inactive, RGS4 block inactive and RGS4 pot inactive.

Assay outcomes as filed in PubChem.
